Screens as filed in PubChem BioAssay.
MrgX1 agonist: agonists of human MrgX1 receptor; MrgX1-HEK293 cells, Fluo-4 calcium fluorescence, agonist mode; stronger effect = higher value; B-score at 10 µM; Q96LB2; 310,000 tested, 0.44% active;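 active = calcium response B-score plate-corrected fluorescence ratio at least 3 library SD, with starting fluorescence B-score inside 5 SD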
Target sequence (Q96LB2 whole entry, looked up): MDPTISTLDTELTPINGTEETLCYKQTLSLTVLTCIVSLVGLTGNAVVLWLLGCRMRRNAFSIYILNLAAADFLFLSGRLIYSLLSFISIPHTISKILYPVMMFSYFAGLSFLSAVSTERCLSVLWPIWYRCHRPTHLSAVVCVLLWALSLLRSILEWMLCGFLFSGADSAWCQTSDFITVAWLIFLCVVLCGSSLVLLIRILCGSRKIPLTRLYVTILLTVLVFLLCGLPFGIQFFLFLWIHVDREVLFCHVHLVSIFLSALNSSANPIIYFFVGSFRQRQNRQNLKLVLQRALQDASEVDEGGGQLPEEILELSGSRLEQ
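times = overnight plating, then 30 min 37 °C plus 30 min room-temperature dye loading | assay system = stable human MrgX1 HEK293 cell line | input = fifteen thousand cells per well | signal = kinetic calcium dye fluorescence, Fluo-4 NW | dosing = compound delivered in addition one of three | read-out = B-scored fluorescence response ratio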
MrgX1 allo act: allosterically activates human MrgX1 receptor signaling; MrgX1-HEK293, Fluo-4 calcium flux, FDSS; stronger effect = higher value; B-score at 10 µM; 310,000 tested, 0.63% active;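 active = plate-corrected calcium response at least 3 library SD above typical, normal starting fluorescence, not activating the receptor alone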;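 note: compound read alongside a low EC10 to EC30 dose of BAM8-22 agonist; peak minus trough fluorescence over baseline measured at the second addition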
RGS4 inh: inhibitors of human RGS4; 310,000 tested, 0.45% active; B-score at 10 µM; P49798; HEK293 M3R/RGS4 inducible, Fluo-4 calcium flux; stronger effect = higher value; triggered by carbachol at its EC20;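 active = B-score, a plate-corrected calcium signal, over three deviations above library mean, with baseline fluorescence within five deviations of library mean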;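 note: RGS4 expression induced by doxycycline in cells with stable M3 receptor; B-score is computed from the integrated fluorescence ratio over baseline after carbachol; higher B-score means a larger calcium signal and so more RGS4 inhibition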
Target sequence (P49798 whole entry, looked up): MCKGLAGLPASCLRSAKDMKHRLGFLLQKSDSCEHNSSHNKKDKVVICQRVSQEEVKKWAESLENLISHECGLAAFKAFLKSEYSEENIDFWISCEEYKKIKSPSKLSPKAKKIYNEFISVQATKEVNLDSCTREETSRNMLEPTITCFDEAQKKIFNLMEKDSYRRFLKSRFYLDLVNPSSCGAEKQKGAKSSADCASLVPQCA
RGS4 pot: RGS4 potentiation or activation. HEK293 M3R/inducible RGS4, carbachol calcium flux Fluo4; stronger effect = lower value. B-score at 10 µM. 310,000 tested, 0.92% active;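 active = B-score of the integrated calcium signal more than 4 SD below the library mean, with starting fluorescence not abnormally high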;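 note: negative B-score means reduced calcium response which marks RGS4 activation or potentiation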
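Material: M3R-expressing HEK293 line, RGS4 induced by doxycycline | Schedule: Overnight RGS4 induction, 30 min dye load 37 °C, 20 min compound RT | Measured by: Fluo4 fluorescence kinetic imaging of calcium | Read-out: Integrated calcium ratio converted to B score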
MrgX1 antag: human MrgX1 receptor antagonism, primary screen; Q96LB2; MRGX1-HEK293 calcium flux, Fluo-4, BAM8-22 antagonism; stronger effect = lower value; B-score at 10 µM; 310,000 tested, 1.3% active; AID 588676;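 active = calcium-response B-score plate-corrected more than 3 library SD below zero, starting fluorescence within 5 deviations, no agonist response on first addition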;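 note: peak minus trough fluorescence over baseline after final BAM8-22 challenge near maximal dose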
MrgX1 allo conf: confirmation of human MrgX1 receptor positive allosteric modulators; activation (ratio percentage), % at 10 µM; MrgX1-HEK293, Fluo-4 calcium fluorescence, FDSS; 1,200 tested, 13% active; shares compounds with MrgX1 allo act;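 active = ratio at least 3 SD above the weak peptide control, stable starting fluorescence, no direct agonism earlier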;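 note: compound followed by low BAM8-22 agonist challenge near EC20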
HEK293 Ca flux: MrgX1 antagonist counter-screen hit in parental HEK293 cells; AID 624111; 4,000 tested, 2% active; shares compounds with MrgX1 antag; Fluo-4 calcium fluorescence, FDSS; fluorescence ratio F(max-min)/F0 at 10 µM;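 active = duplicate-averaged calcium fluorescence ratio at least three times the standard deviation of buffer wells, a nonspecific response in parental cells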
HEK293 Ca counter: activity in parental HEK293 cells without MrgX1; shares compounds with MrgX1 antag; parental HEK293 calcium flux, Fluo-4 fluorescence ratio; stronger effect = higher value; fluorescence ratio F(max-min)/F0 at 10 µM; 4,000 tested, 0.4% active;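 active = calcium fluorescence ratio, averaged over duplicates, at least 3 SD of the buffer-well ratio, meaning a nonspecific response in receptor-free cells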;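 note: untransfected parental HEK293 lacking MrgX1 used as counterscreen for MrgX1 allosteric activators; fluorescence change taken during the second addition on a kinetic imager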
HEK293 Ca cntr2: activity in parental HEK293 cells lacking MrgX1 receptor | fluorescence ratio F(max-min)/F0 at 10 µM | AID 624115 | Fluo-4 calcium fluorescence (FDSS); stronger effect = higher value | shares compounds with MrgX1 antag | 4,000 tested, 8.7% active;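 active = calcium fluorescence ratio at least three times the spread of buffer wells, meaning a non-specific response in parental cells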
Large screens that a line does not name were inactive (follow-up assays come after a bar, where shown). Compounds with a hit are over-represented: about 3.5% of the library has one in this group of screens.

NC(=Nc1ccccc1)NC(=O)c1nc(Cl)c(N)nc1N	none
Cc1cc(C)c(C)c(S(=O)(=O)N2CCN(C(=O)C3CSC4(C)CCC(=O)N34)CC2)c1C (stereo not given)	none
O=C(CCc1ccccc1)Nc1nc2n(n1)C(c1ccccc1)CC(=O)N2 (stereo not given)	MrgX1 allo act 21 | MrgX1 allo conf inactive | HEK293 Ca flux inactive | HEK293 Ca counter inactive | HEK293 Ca cntr2 inactive
COC(=O)c1[nH]c2ccc(C)cc2c1NC(=O)CN1CCC(C)CC1	MrgX1 allo act 7.8 | MrgX1 allo conf inactive | HEK293 Ca flux inactive | HEK293 Ca counter inactive | HEK293 Ca cntr2 inactive
CCn1c(=O)c(=O)n(CC)c2cc(S(=O)(=O)Nc3ccc(C)cc3)ccc21	MrgX1 allo act 11 | MrgX1 allo conf inactive | HEK293 Ca flux inactive | HEK293 Ca counter inactive | HEK293 Ca cntr2 inactive
CC(=O)N(C)c1ccc(OCC(O)Cn2c(C)nc3ccccc32)cc1 (stereo not given)	none
COc1ccc(CC(=O)N(c2ccccc2)c2nc(C)cs2)cc1	MrgX1 allo act 11 | MrgX1 allo conf inactive | HEK293 Ca flux inactive | HEK293 Ca counter inactive | HEK293 Ca cntr2 inactive
COC(=O)c1cc(C(=O)NCCC(C)C)cc([N+](=O)[O-])c1	none
COc1ccc(N(CC(=O)Nc2cccnc2)S(=O)(=O)c2ccccc2)cc1Cl	MrgX1 allo act 16.4 | MrgX1 allo conf inactive | HEK293 Ca flux inactive | HEK293 Ca counter inactive | HEK293 Ca cntr2 inactive
Cc1ccc(-n2c(C)cc(C(=O)CSc3nncs3)c2C)cc1	MrgX1 allo act 7 | MrgX1 allo conf 2.1% | HEK293 Ca flux inactive | HEK293 Ca counter inactive | HEK293 Ca cntr2 inactive
CCCn1c(N)c(C(=O)COc2ccc(Br)cc2F)c(=O)n(C)c1=O	none
COC(=O)c1sc(NC(=S)NC(=O)c2ccccc2C)nc1C	MrgX1 allo act 7.26 | MrgX1 allo conf inactive | HEK293 Ca flux inactive | HEK293 Ca counter inactive | HEK293 Ca cntr2 56.4
Cc1ccccc1Nc1nc(N)nc(COC(=O)c2cccc(S(=O)(=O)N(C)C)c2)n1	none
CC(C)(C)OC(=O)N1CCC(CNC(=O)c2ccc(F)cc2)CC1	MrgX1 allo act 35 | MrgX1 allo conf inactive | HEK293 Ca flux inactive | HEK293 Ca counter inactive | HEK293 Ca cntr2 inactive
COc1ccc(C)cc1NC(=O)C(c1ccccc1)N1CCNC(=O)C1 (stereo not given)	none
CCn1nc(C)c(CN2CCC(n3nccc3NC(=O)Cc3ccccc3)CC2)c1C	none
O=C(NC1CCC(O)CC1)c1ccc(-c2ccc([N+](=O)[O-])cc2)o1 (stereo not given)	none
CC(C)c1c(C(=O)N/N=C/c2cccc3ccccc23)nnn1-c1nonc1N	none
CC(=O)Oc1ccc(C(=O)Nc2ccccc2C(=O)Nc2cccc(C(=O)O)c2)cc1	MrgX1 allo act 10.2 | MrgX1 allo conf inactive | HEK293 Ca flux inactive | HEK293 Ca counter inactive | HEK293 Ca cntr2 inactive
CC(O)c1nc2ccc(C(=O)O)cc2[nH]1 (stereo not given)	none
Cc1ccc(-n2c(SCC(=O)Nc3ccc(N4CCOCC4)cc3)nc3ccccc3c2=O)cc1	none
CC12CCC(=O)N1C(C(=O)Nc1nc3ccc(Cl)cc3s1)CS2 (stereo not given)	MrgX1 allo act 16 | MrgX1 allo conf inactive | HEK293 Ca flux inactive | HEK293 Ca counter inactive | HEK293 Ca cntr2 inactive
N/C(=N\OC(=O)Cc1cccs1)c1ccc([N+](=O)[O-])cc1	none
Oc1cccc(Nc2nc(NCC3CCCO3)c3ccccc3n2)c1 (stereo not given)	none
COc1ccc(CC(=O)Nc2ccc(S(=O)(=O)Nc3cc(C)on3)cc2)cc1OC	none
COc1ccc(C(=O)NNC(=O)CSc2nnc(-c3cccnc3)o2)cc1	none
O=C(CC1Sc2ccccc2NC1=O)OC(C(=O)NCCc1ccccc1)c1cccnc1 (stereo not given)	MrgX1 allo act 8.54 | MrgX1 allo conf inactive | HEK293 Ca flux inactive | HEK293 Ca counter inactive | HEK293 Ca cntr2 inactive
CCOC(=O)C1CCN(C(=O)CN2C(=O)c3cccnc3Oc3ccccc32)CC1	MrgX1 allo act 8.3 | MrgX1 allo conf inactive | HEK293 Ca flux inactive | HEK293 Ca counter inactive | HEK293 Ca cntr2 inactive
O=S(=O)(Nc1c(O)ccc2ccccc12)c1cccc2ccccc12	none
CCc1nc2ccc(C(=O)N(C)CC(=O)Nc3ccc(Cl)c(C(F)(F)F)c3)cc2nc1CC	MrgX1 allo act 14 | MrgX1 allo conf inactive | HEK293 Ca flux inactive | HEK293 Ca counter inactive | HEK293 Ca cntr2 inactive
Cc1cccc(N=C2NC(=O)/C(=C3/C(=O)N(C)c4ccccc43)S2)c1C	MrgX1 allo act 7.31 | MrgX1 allo conf inactive | HEK293 Ca flux inactive | HEK293 Ca counter inactive | HEK293 Ca cntr2 inactive
O=C(O)Cc1cn(Cc2cccc(Cl)c2)c2ccccc12	none
N#CC(C(=O)NC1CC1)c1nc2ccccc2nc1N1CCCC1 (stereo not given)	none
Cc1[nH]c(=O)c(S(=O)(=O)c2ccccc2)c(C)c1Cl	none
COC(=O)c1c(-c2cccnc2)csc1NC(=O)c1ccc2c(c1)OCO2	none
COc1ccccc1C1c2c(C)nn(-c3ccccc3)c2NC(=O)C1NC(=O)c1ccccc1 (stereo not given)	none
Cc1cccc(N2CCN(c3ccc4cc(S(=O)(=O)N5CCCCC5)ccc4n3)CC2)c1C	none
CN1CCN(c2ccc(Cl)cc2NC(=O)C2COc3ccccc3O2)CC1 (stereo not given)	MrgX1 allo act 6.5 | MrgX1 allo conf inactive | HEK293 Ca flux inactive | HEK293 Ca counter inactive | HEK293 Ca cntr2 inactive
CC(C)N(C(C)C)S(=O)(=O)c1ccc(N2CCc3ccccc3C2)nc1	MrgX1 allo act 8.4, RGS4 pot -7.1 | MrgX1 allo conf inactive | HEK293 Ca flux inactive | HEK293 Ca counter inactive | HEK293 Ca cntr2 inactive
CCOc1ccc2nc(SCC(=O)NCc3ccccc3OC)[nH]c2c1	MrgX1 allo act 15 | MrgX1 allo conf inactive | HEK293 Ca flux inactive | HEK293 Ca counter inactive | HEK293 Ca cntr2 inactive
Cc1ccc(NC(=O)N2CCCC2C(=O)NCC2CCCCC2)cc1 (stereo not given)	MrgX1 allo act 10 | MrgX1 allo conf inactive | HEK293 Ca flux inactive | HEK293 Ca counter inactive | HEK293 Ca cntr2 inactive
O=C(O)c1cnc2[nH]c3ccccc3n2c1=O	none
O=C(Nc1ccc(Cl)cc1)NC1CCCCC1Cc1ccco1 (stereo not given)	MrgX1 allo act 15 | MrgX1 allo conf 5.5% | HEK293 Ca flux inactive | HEK293 Ca counter inactive | HEK293 Ca cntr2 inactive
COc1ccc(NC(=O)CSc2ccc3nnc(-c4ccccn4)n3n2)cc1OC	none
COc1cc(C(=O)N/N=C/c2ccc(OC)c(CN3CCN(c4ccc(F)cc4)CC3)c2)ccc1O	none
NNc1nc(-c2ccccc2Cl)nc2sc3c(c12)CCCC3	MrgX1 allo act 32 | MrgX1 allo conf inactive | HEK293 Ca flux inactive | HEK293 Ca counter inactive | HEK293 Ca cntr2 inactive
